Measurements reported in ChEMBL document CHEMBL1157562, “Piperazinyl glutamate pyridines as potent orally bioavailable P2Y12 antagonists for inhibition of platelet aggregation” (J Med Chem, 2010).

Legend:
[1] = Antiplatelet aggregation activity against adenosine diphosphate-induced human platelet rich plasma assessed as inhibition of platelet aggregation by turbidimetric method; assay type: functional; conditions: Homo sapiens, Platelet, Plasma
Summary of the method: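 Human PRP, prepared by two-step centrifugation and adjusted to 330 000 platelets/μL with PPP. Compound was preincubated 5 min at 37 °C in 0.5% DMSO, then 20 μM ADP was added. OD626 was read kinetically for 15 min at 37 °C with mixing between reads.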

Platelet = assay: Relative potency, ratio of IC50 for drug to IC50 for AZD-6140 for platelet aggregation in human platelet rich plasma; assay type: functional
P2Y purinoceptor 12 = P2Y purinoceptor 12 (Homo sapiens, UniProt Q9H244); assay: Displacement of [33P]ADP from human recombinant P2Y12 receptor expressed in CHO cells; assay type: cell-based
Chain of P2Y purinoceptor 12 (Q9H244 whole entry): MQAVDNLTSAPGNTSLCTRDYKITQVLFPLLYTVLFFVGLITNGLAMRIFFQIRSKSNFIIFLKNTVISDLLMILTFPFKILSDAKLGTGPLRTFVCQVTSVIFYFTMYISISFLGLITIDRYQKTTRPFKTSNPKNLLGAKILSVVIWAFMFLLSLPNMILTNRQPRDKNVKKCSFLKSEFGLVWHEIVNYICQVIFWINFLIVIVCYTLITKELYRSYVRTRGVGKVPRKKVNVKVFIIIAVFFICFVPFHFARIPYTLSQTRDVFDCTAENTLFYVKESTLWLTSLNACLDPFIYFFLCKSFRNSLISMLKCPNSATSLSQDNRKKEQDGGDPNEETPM
Summary of the method: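 Washed membranes from CHO cells expressing synthetic human P2Y12, incubated 1 h at room temperature with 0.2 nM 33P-MeSADP in 50 mM Tris/100 mM NaCl/1 mM EDTA. Compound was tested as a 7-point 3-fold series in triplicate. Nonspecific binding was defined with 300 nM 2-MeSADP, followed by filtration.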

CCCCCOC(=O)N1CCN(C(=O)[C@H](CCC(=O)O)NC(=O)c2cc(OCC3CCN(C(=O)COC)CC3)cc(-c3ccccc3)n2)CC1
IC50 [1]: 1300 nM | Ratio IC50 (Platelet): 1.3 | Ki (P2Y purinoceptor 12): 12 nM

CCCCOC(=O)N1CCN(C(=O)[C@H](CCC(=O)O)NC(=O)c2cc(N3CCC(N4CCCC4)CC3)cc(-c3ccccc3)n2)CC1
IC50 [1]: 560 nM | Ratio IC50 (Platelet): 1.7 | Ki (P2Y purinoceptor 12): 64 nM

CCCCCOC(=O)N1CCN(C(=O)[C@H](CCC(=O)O)NC(=O)c2cc(NC(=O)NCC3CCNCC3)cc(-c3ccccc3)n2)CC1
IC50 [1]: 5600 nM | Ratio IC50 (Platelet): 3.8 | Ki (P2Y purinoceptor 12): 1.4 nM

CCCCOC(=O)N1CCN(C(=O)[C@H](CCC(=O)O)NC(=O)c2cc(OC(=O)N3CC[C@@H](OC)C3)cc(-c3ccccc3)n2)CC1
IC50 [1]: 770 nM | Ratio IC50 (Platelet): 0.97 | Ki (P2Y purinoceptor 12): 1.5 nM

CCCCCOC(=O)N1CCN(C(=O)[C@H](CCC(=O)O)NC(=O)c2cc(NCCOC)cc(-c3ccccc3)n2)CC1
IC50 [1]: 3200 nM | Ratio IC50 (Platelet): 4.9 | Ki (P2Y purinoceptor 12): 9.8 nM

CCCCOC(=O)N1CCN(C(=O)[C@H](CCC(=O)O)NC(=O)c2cc(OC3CCOCC3)cc(-c3ccccc3)n2)CC1
IC50 [1]: 4100 nM | Ratio IC50 (Platelet): 6.3 | Ki (P2Y purinoceptor 12): 10 nM

CCCCCOC(=O)N1CCN(C(=O)[C@H](CCC(=O)O)NC(=O)c2cc(OCCN)cc(-c3ccccc3)n2)CC1
IC50 [1]: 2400 nM | Ratio IC50 (Platelet): 3 | Ki (P2Y purinoceptor 12): 8.8 nM

CCCCCOC(=O)N1CCN(C(=O)[C@H](CCC(=O)O)NC(=O)c2cc(N3CCC(NC)CC3)cc(-c3ccccc3)n2)CC1
IC50 [1]: 1000 nM | Ratio IC50 (Platelet): 1.1 | Ki (P2Y purinoceptor 12): 6.5 nM

CCCCOC(=O)N1CCN(C(=O)[C@H](CCC(=O)O)NC(=O)c2cc(OCC3CCN(C(=O)COC)CC3)cc(-c3ccccc3)n2)CC1
IC50 [1]: 1500 nM | Ratio IC50 (Platelet): 1.4 | Ki (P2Y purinoceptor 12): 2.6 nM

CCCCOC(=O)N1CCN(C(=O)[C@H](CCC(=O)O)NC(=O)c2cc(OC(=O)N(C)C3CCOC3)cc(-c3ccccc3)n2)CC1 (stereo partly specified)
IC50 [1]: 520 nM | Ratio IC50 (Platelet): 0.63 | Ki (P2Y purinoceptor 12): 1.8 nM

CCCCOC(=O)N1CCN(C(=O)[C@H](CCC(=O)O)NC(=O)c2cc(OC(=O)N(C)CC3CCOCC3)cc(-c3ccccc3)n2)CC1
IC50 [1]: 590 nM | Ratio IC50 (Platelet): 0.87 | Ki (P2Y purinoceptor 12): 1.5 nM

CCCCOC(=O)N1CCN(C(=O)[C@H](CCC(=O)O)NC(=O)c2cc(OCC3CCN(C(C)C)CC3)cc(-c3ccccc3)n2)CC1
IC50 [1]: 410 nM | Ratio IC50 (Platelet): 0.33 | Ki (P2Y purinoceptor 12): 4.5 nM

CCCCCOC(=O)N1CCN(C(=O)[C@H](CCC(=O)O)NC(=O)c2cc(C(=O)NCCCOC)cc(-c3ccccc3)n2)CC1
IC50 [1]: 4600 nM | Ratio IC50 (Platelet): 12 | Ki (P2Y purinoceptor 12): 6.1 nM

CCCCCOC(=O)N1CCN(C(=O)[C@H](CCC(=O)O)NC(=O)c2cc(NC(=O)N3CCC(COC)CC3)cc(-c3ccccc3)n2)CC1
IC50 [1]: 4500 nM | Ratio IC50 (Platelet): 5.2 | Ki (P2Y purinoceptor 12): 43 nM

CCCCCOC(=O)N1CCN(C(=O)[C@H](CCC(=O)O)NC(=O)c2cc(OCCC)cc(-c3ccccc3)n2)CC1
IC50 [1]: 22000 nM | Ratio IC50 (Platelet): 28 | Ki (P2Y purinoceptor 12): 18 nM

CCCCOC(=O)N1CCN(C(=O)[C@H](CCC(=O)O)NC(=O)c2cc(OCCCC)cc(-c3ccccc3)n2)CC1
IC50 [1]: 27000 nM | Ratio IC50 (Platelet): 18 | Ki (P2Y purinoceptor 12): 35 nM

CCCCCOC(=O)N1CCN(C(=O)[C@H](CCC(=O)O)NC(=O)c2cc(C(=O)N(C)C)cc(-c3ccccc3)n2)CC1
IC50 [1]: 1100 nM | Ratio IC50 (Platelet): 1 | Ki (P2Y purinoceptor 12): 2.4 nM

CCCCOC(=O)N1CCN(C(=O)[C@H](CCC(=O)O)NC(=O)c2cc(N3CCC(NC)CC3)cc(-c3ccccc3)n2)CC1
IC50 [1]: 1200 nM | Ratio IC50 (Platelet): 0.86 | Ki (P2Y purinoceptor 12): 2.7 nM

CCCCOC(=O)N1CCN(C(=O)[C@H](CCC(=O)O)NC(=O)c2cc(OC(=O)N3CCC(OCC)CC3)cc(-c3ccccc3)n2)CC1
IC50 [1]: 1000 nM | Ratio IC50 (Platelet): 1.2 | Ki (P2Y purinoceptor 12): 2.1 nM

CCCOc1cc(C(=O)N[C@@H](CCC(=O)O)C(=O)N2CCN(C(=O)OCC)CC2)nc(-c2ccccc2)c1
IC50 [1]: 36000 nM | Ratio IC50 (Platelet): 46 | Ki (P2Y purinoceptor 12): 120 nM

CCCCCOC(=O)N1CCN(C(=O)[C@H](CCC(=O)O)NC(=O)c2cc(C(=O)N(C)CCCN(C)C)cc(-c3ccccc3)n2)CC1
IC50 [1]: 420 nM | Ratio IC50 (Platelet): 0.96 | Ki (P2Y purinoceptor 12): 8.6 nM

CCCCCOC(=O)N1CCN(C(=O)[C@H](CCC(=O)O)NC(=O)c2cc(NC(=O)N3CCC(OC)CC3)cc(-c3ccccc3)n2)CC1
IC50 [1]: 5500 nM | Ratio IC50 (Platelet): 6.1 | Ki (P2Y purinoceptor 12): 9.2 nM

CCCCOC(=O)N1CCN(C(=O)[C@H](CCC(=O)O)NC(=O)c2cc(OCC3CCN(C)CC3)cc(-c3ccccc3)n2)CC1
IC50 [1]: 240 nM | Ratio IC50 (Platelet): 0.38 | Ki (P2Y purinoceptor 12): 2.5 nM

CCCCOC(=O)N1CCN(C(=O)[C@H](CCC(=O)O)NC(=O)c2cc(OC3CCN(C(=O)OCC)CC3)cc(-c3ccccc3)n2)CC1
IC50 [1]: 3700 nM | Ratio IC50 (Platelet): 5.9 | Ki (P2Y purinoceptor 12): 20 nM

CCCCCOC(=O)N1CCN(C(=O)[C@H](CCC(=O)O)NC(=O)c2cc(N3CCC(CO)CC3)cc(-c3ccccc3)n2)CC1
IC50 [1]: 1800 nM | Ratio IC50 (Platelet): 6.3 | Ki (P2Y purinoceptor 12): 2.4 nM

CCCCCOC(=O)N1CCN(C(=O)[C@H](CCC(=O)O)NC(=O)c2cc(C(=O)N(C)CCCC)cc(-c3ccccc3)n2)CC1
IC50 [1]: 1800 nM | Ratio IC50 (Platelet): 3.3 | Ki (P2Y purinoceptor 12): 5.8 nM

CCCCCOC(=O)N1CCN(C(=O)[C@H](CCC(=O)O)NC(=O)c2cc(C(N)=O)cc(-c3ccccc3)n2)CC1
IC50 [1]: 8900 nM | Ratio IC50 (Platelet): 9 | Ki (P2Y purinoceptor 12): 7.5 nM

CCCCCOC(=O)N1CCN(C(=O)[C@H](CCC(=O)O)NC(=O)c2cc(OCC3CCN(C(C)=O)CC3)cc(-c3ccccc3)n2)CC1
IC50 [1]: 1300 nM | Ratio IC50 (Platelet): 1.8 | Ki (P2Y purinoceptor 12): 1.3 nM

CCCCCOC(=O)N1CCN(C(=O)[C@H](CCC(=O)O)NC(=O)c2cc(C(=O)N(C)CCCOC)cc(-c3ccccc3)n2)CC1
IC50 [1]: 630 nM | Ratio IC50 (Platelet): 1.4 | Ki (P2Y purinoceptor 12): 2.6 nM

CCCCOC(=O)N1CCN(C(=O)[C@H](CCC(=O)O)NC(=O)c2cc(OC3CCN(C(C)=O)CC3)cc(-c3ccccc3)n2)CC1
IC50 [1]: 1200 nM | Ratio IC50 (Platelet): 1.1 | Ki (P2Y purinoceptor 12): 2.8 nM

CCOC(=O)N1CCN(C(=O)[C@H](CCC(=O)O)NC(=O)c2cc(OC3CCNCC3)cc(-c3ccccc3)n2)CC1
IC50 [1]: 1900 nM | Ratio IC50 (Platelet): 2.5

CCCCCOC(=O)N1CCN(C(=O)[C@H](CCC(=O)O)NC(=O)c2cc(N3CCC(O)CC3)cc(-c3ccccc3)n2)CC1
IC50 [1]: 2500 nM | Ratio IC50 (Platelet): 3.2

CCCCCCOC(=O)N1CCN(C(=O)[C@H](CCC(=O)O)NC(=O)c2cc(N3CCC(COC)CC3)cc(-c3ccccc3)n2)CC1
IC50 [1]: 7600 nM | Ratio IC50 (Platelet): 8.9

CCCCOC(=O)N1CCN(C(=O)[C@H](CCC(=O)O)NC(=O)c2cc(OC3CCNCC3)cc(-c3ccccc3)n2)CC1
IC50 [1]: 1100 nM | Ratio IC50 (Platelet): 0.99

CCCCCCOC(=O)N1CCN(C(=O)[C@H](CCC(=O)O)NC(=O)c2cc(N3CCC(CN)CC3)cc(-c3ccccc3)n2)CC1
IC50 [1]: 1600 nM | Ratio IC50 (Platelet): 1.7

CCOC(=O)N1CCN(C(=O)[C@H](CCC(=O)O)NC(=O)c2cc(OCCO)cc(-c3ccccc3)n2)CC1
IC50 [1]: 7600 nM | Ratio IC50 (Platelet): 12

CCOC(=O)N1CCN(C(=O)[C@H](CCC(=O)O)NC(=O)c2cc(OC)cc(-c3ccccc3)n2)CC1
IC50 [1]: 39000 nM | Ratio IC50 (Platelet): 55

CCOC(=O)N1CCN(C(=O)[C@H](CCC(=O)O)NC(=O)c2cc(N3CCC(N4CCCC4)CC3)cc(-c3ccccc3)n2)CC1
IC50 [1]: 2000 nM | Ratio IC50 (Platelet): 6
